Data taken from ChEMBL document CHEMBL3351972, “Indole-3-ethylsulfamoylphenylacrylamides: potent histone deacetylase inhibitors with anti-inflammatory activity” (Eur J Med Chem, 2014).
Calls of active or inactive are those of the source. The calls are words filed in the database; no cut-off is given here.

Legend:
RAW264.7 [1] = test: Anti-inflammatory activity in LPS-stimulated mouse RAW264.7 cells assessed as suppression of nitric oxide production pre-incubated for 1 hr before LPS stimulation for 24 hrs by Griess reagent based assay; format: functional, cell-based
Procedure, shortened: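 Nitrite concentration was quantified against a standard dilution series of sodium nitrite.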

RAW264.7 [2] = test: Toxicity against mouse RAW264.7 cells assessed as reduction in cell viability at 0.01 to 1 uM incubated for 24 hrs by MTT assay; format: cell-based; settings: raw264.7, 24 h
Procedure, shortened: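 Macrophages were exposed to compound at 0.01–1 for 24 h. Viability was then assessed by MTT assay.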

Rattus norvegicus [3] = test: Anti-inflammatory activity in Wistar rat model of carrageenan-induced edema assessed as reduction in right hind paw thickness at 20 mg/kg, po dosed 1 hour before carrageenan injection measured 3 hrs post carrageenan challenge by digital plethysmometry; format: functional, organism-based; parameters: dose 20 mg/kg
Procedure, shortened: (§1)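 Male Wistar rats (7 weeks) were randomised into eight groups. They were dosed orally 1 h before carrageenan: vehicle (1% carboxymethyl cellulose + 0.5% Tween 80), test suspensions at 20 mg/kg, or indomethacin as positive control at 1 mg/kg. Carrageenan (0.5% w/v in saline) was injected intradermally into the base of the right hind paw. Paw change was read at 3 h by digital caliper and plethysmometer.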

RAW264.7 [4] = test: Anti-inflammatory activity in LPS-stimulated mouse RAW264.7 cells assessed as suppression of COX2 protein expression at 0.01 to 1 uM pre-incubated for 30 mins before LPS stimulation for 24 hrs by Western blotting method; format: functional, cell-based
Procedure, shortened: (§2)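 RAW 264.7 cells (1 × 10⁶/well) were pretreated with compound at 0.01–1 for 30 min, then stimulated with LPS (25 ng/mL) for 24 h. Whole-cell extracts were cleared at 17,000 g for 30 min at 4 °C, and protein was measured by Bradford. Blots were blocked in 5% milk/TBST, probed with primary antibody overnight at 4 °C, then HRP secondary (1:1000) 1 h RT. Data are mean ± SEM of three replicates, compared with the LPS-only group.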

[5] = target: Transcription factor p65 (Mus musculus) (UniProt Q04207); test: Inhibition of p65 phosphorylation in LPS-stimulated mouse RAW264.7 cells at 0.01 to 1 uM pre-incubated for 30 mins before LPS stimulation for 24 hrs by Western blotting method; format: cell-based; procedure, shortened: as §2
Histone deacetylase = test: Inhibition of HDAC in human HeLa cells nuclear extracts incubated for 30 mins by fluorescent assay; format: cell-free
RAW264.7 [6] = test: Anti-inflammatory activity in LPS-stimulated mouse RAW264.7 cells assessed as suppression of TNFalpha production pre-incubated for 1 hr before LPS stimulation for 24 hrs by ELISA method; format: functional, cell-based
Procedure, shortened: (§3)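 IL-6 and TNF-α were measured by ELISA. RAW 264.7 cells (1 × 10⁶) were plated and pretreated with or without compound for 1 h, then stimulated with LPS (25 ng/mL) for 24 h at 37 °C.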

RAW264.7 [7] = test: Inhibition of HDAC in mouse RAW264.7 cells assessed as increase in histone H3 acetylation at > 0.1 uM incubated for 24 hrs by Western blotting method
RAW264.7 [8] = test: Anti-inflammatory activity in LPS-stimulated mouse RAW264.7 cells assessed as suppression of PGE2 production pre-incubated for 1 hr before LPS stimulation for 24 hrs by enzyme immunoassay method; format: functional, cell-based
Procedure, shortened: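 RAW 264.7 cells (1 × 10⁶) were treated with or without compound for 1 h, then stimulated with LPS (25 ng/mL) for 24 h at 37 °C. PGE₂ in culture supernatants was measured by EIA kit.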

RAW264.7 [9] = test: Anti-inflammatory activity in LPS-stimulated mouse RAW264.7 cells assessed as suppression of iNOS protein expression at 0.01 to 1 uM pre-incubated for 30 mins before LPS stimulation for 24 hrs by Western blotting method; format: functional, cell-based; procedure, shortened: as §2
[10] = Retention time of the compound by HPLC method; format: physicochemical
RAW264.7 [11] = test: Anti-inflammatory activity in LPS-stimulated mouse RAW264.7 cells assessed as suppression of IL6 production pre-incubated for 1 hr before LPS stimulation for 24 hrs by ELISA method; format: functional, cell-based; procedure, shortened: as §3
Rattus norvegicus [12] = test: Anti-inflammatory activity in Wistar rat model of carrageenan-induced edema assessed as reduction in right hind paw thickness at 1 mg/kg, po dosed 1 hour before carrageenan injection measured 3 hrs post carrageenan challenge by digital plethysmometry; format: functional, organism-based; parameters: dose 1 mg/kg; procedure, shortened: as §1

Transcription factor p65 (Mus musculus), sequence (Q04207 whole entry): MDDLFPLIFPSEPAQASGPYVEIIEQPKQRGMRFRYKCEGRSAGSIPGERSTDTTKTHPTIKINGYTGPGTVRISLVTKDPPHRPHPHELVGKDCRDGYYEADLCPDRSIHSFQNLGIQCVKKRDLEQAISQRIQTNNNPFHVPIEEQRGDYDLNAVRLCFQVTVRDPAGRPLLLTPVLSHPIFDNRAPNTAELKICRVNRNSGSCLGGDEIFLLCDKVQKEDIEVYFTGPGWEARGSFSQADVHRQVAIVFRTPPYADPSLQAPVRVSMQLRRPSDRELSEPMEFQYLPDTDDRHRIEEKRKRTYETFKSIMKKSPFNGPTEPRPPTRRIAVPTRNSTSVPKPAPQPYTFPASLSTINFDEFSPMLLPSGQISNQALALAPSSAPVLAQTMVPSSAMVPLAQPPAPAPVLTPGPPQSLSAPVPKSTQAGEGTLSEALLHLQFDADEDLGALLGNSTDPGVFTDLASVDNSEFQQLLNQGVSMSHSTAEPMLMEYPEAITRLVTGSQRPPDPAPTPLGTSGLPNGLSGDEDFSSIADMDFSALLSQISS

For `Cc1c(CCNS(=O)(=O)c2ccc(/C=C/C(=O)NO)cc2)c2ccccc2n1C`, the IC50 (RAW264.7 [1]) was 300 nM, the Activity (RAW264.7 [2]) was “Non-toxic” and the inhibition (Rattus norvegicus [3]) was “Active”. For the same compound, the inhibition (RAW264.7 [4]) was “Active”, the inhibition [5] was “Dose-dependent effect” and the IC50 (Histone deacetylase) was 3.3 nM. The IC50 (RAW264.7 [6]) was 800 nM, the inhibition (RAW264.7 [7]) was “Active” and the IC50 (RAW264.7 [8]) was 150 nM. The inhibition (RAW264.7 [9]) was “Active”, the Retention_time [10] was 25.96 min and the IC50 (RAW264.7 [11]) was 14 nM.
For `Cc1[nH]c2ccccc2c1CCN(C(C)C)S(=O)(=O)c1ccc(/C=C/C(=O)NO)cc1`, the IC50 (RAW264.7 [1]) was 1600 nM, the IC50 (Histone deacetylase) was 9.2 nM and the IC50 (RAW264.7 [6]) was > 10000 nM. For the same compound, the IC50 (RAW264.7 [8]) was 7400 nM, the Retention_time [10] was 28.67 min and the IC50 (RAW264.7 [11]) was 4.5 nM.
For `O=C(/C=C/c1ccc(S(=O)(=O)NCCc2c[nH]c3ccccc23)cc1)NO`, the IC50 (RAW264.7 [1]) was 740 nM, the IC50 (Histone deacetylase) was 6.6 nM and the IC50 (RAW264.7 [6]) was 1200 nM. For the same compound, the IC50 (RAW264.7 [8]) was 2200 nM, the Retention_time [10] was 22.17 min and the IC50 (RAW264.7 [11]) was 0.014 nM.
With `Cc1[nH]c2ccccc2c1CCNS(=O)(=O)c1cccc(/C=C/C(=O)NO)c1` the IC50 (RAW264.7 [1]) was 360 nM, the Activity (RAW264.7 [2]) was “Non-toxic” and the inhibition (Rattus norvegicus [3]) was “Active”. The inhibition (RAW264.7 [4]) was “Active”, the inhibition [5] was “Dose-dependent effect” and the IC50 (Histone deacetylase) was 7.9 nM. The IC50 (RAW264.7 [6]) was 1500 nM, the inhibition (RAW264.7 [7]) was “Active” and the IC50 (RAW264.7 [8]) was 320 nM. The inhibition (RAW264.7 [9]) was “Active”, the Retention_time [10] was 23.3 min and the IC50 (RAW264.7 [11]) was 13 nM.
For `Cc1[nH]c2ccccc2c1CCNS(=O)(=O)c1ccc(/C=C/C(=O)NO)cc1`, the IC50 (RAW264.7 [1]) was 740 nM, the Activity (RAW264.7 [2]) was “Non-toxic” and the inhibition (Rattus norvegicus [3]) was “Active”. For the same compound, the inhibition (RAW264.7 [4]) was “Active”, the inhibition [5] was “Dose-dependent effect” and the IC50 (Histone deacetylase) was 2.8 nM. The IC50 (RAW264.7 [6]) was 480 nM, the inhibition (RAW264.7 [7]) was “Active” and the IC50 (RAW264.7 [8]) was 330 nM. For the same compound, the inhibition (RAW264.7 [9]) was “Active”, the Retention_time [10] was 23.3 min and the IC50 (RAW264.7 [11]) was 20 nM.
With `Cc1[nH]c2ccccc2c1CCNS(=O)(=O)c1ccc(C(=O)NO)cc1` the IC50 (RAW264.7 [1]) was > 10000 nM, the IC50 (Histone deacetylase) was 771.8 nM and the IC50 (RAW264.7 [6]) was > 10000 nM. The IC50 (RAW264.7 [8]) was > 10000 nM, the Retention_time [10] was 21.88 min and the IC50 (RAW264.7 [11]) was 23.9 nM.
With `COc1ccc2c(c1)c(CC(=O)O)c(C)n2C(=O)c1ccc(Cl)cc1` the inhibition (Rattus norvegicus [12]) was “Active”.
For `CCn1c(C)c(CCNS(=O)(=O)c2ccc(/C=C/C(=O)NO)cc2)c2ccccc21`, the IC50 (RAW264.7 [1]) was 260 nM, the Activity (RAW264.7 [2]) was “Non-toxic” and the inhibition (Rattus norvegicus [3]) was “Active”. For the same compound, the inhibition (RAW264.7 [4]) was “Active”, the inhibition [5] was “Dose-dependent effect” and the IC50 (Histone deacetylase) was 3.4 nM. For the same compound, the IC50 (RAW264.7 [6]) was 730 nM, the inhibition (RAW264.7 [7]) was “Active” and the IC50 (RAW264.7 [8]) was 270 nM. For the same compound, the inhibition (RAW264.7 [9]) was “Active”, the Retention_time [10] was 27.93 min and the IC50 (RAW264.7 [11]) was 21 nM.
For `O=C(/C=C/c1ccc(S(=O)(=O)N2CCc3c([nH]c4ccccc34)C2)cc1)NO`, the IC50 (RAW264.7 [1]) was 3700 nM, the IC50 (Histone deacetylase) was 43.9 nM and the IC50 (RAW264.7 [6]) was > 10000 nM. For the same compound, the IC50 (RAW264.7 [8]) was 7200 nM, the Retention_time [10] was 25.18 min and the IC50 (RAW264.7 [11]) was 31 nM.
For `Cc1[nH]c2ccccc2c1CCN(C)S(=O)(=O)c1ccc(/C=C/C(=O)NO)cc1`, the IC50 (RAW264.7 [1]) was 1000 nM, the IC50 (Histone deacetylase) was 47.4 nM and the IC50 (RAW264.7 [6]) was > 10000 nM. It also gave an IC50 (RAW264.7 [8]) of 2900 nM, a Retention_time [10] of 25.51 min and an IC50 (RAW264.7 [11]) of 5.5 nM.
In the case of `O=C(/C=C/c1cccc(S(=O)(=O)Nc2ccccc2)c1)NO` [BELINOSTAT], the IC50 (RAW264.7 [1]) is reported as 2200 nM, the IC50 (RAW264.7 [6]) is reported as 4700 nM and the IC50 (RAW264.7 [8]) is reported as 8280 nM. For the same compound, the IC50 (RAW264.7 [11]) was 0.059 nM.
Work on `Cn1cc(CCNS(=O)(=O)c2ccc(/C=C/C(=O)NO)cc2)c2ccccc21` yielded an IC50 (RAW264.7 [1]) of 290 nM, an IC50 (Histone deacetylase) of 5.7 nM and an IC50 (RAW264.7 [6]) of 620 nM. The IC50 (RAW264.7 [8]) was 1500 nM, the Retention_time [10] was 24.21 min and the IC50 (RAW264.7 [11]) was 32 nM.
`CCN(CC)CCn1c(C)c(CCNS(=O)(=O)c2ccc(/C=C/C(=O)NO)cc2)c2ccccc21` gave an IC50 (RAW264.7 [1]) of 3100 nM, an IC50 (Histone deacetylase) of 7.3 nM and an IC50 (RAW264.7 [6]) of 1500 nM. The IC50 (RAW264.7 [8]) was 3100 nM, the Retention_time [10] was 16.67 min and the IC50 (RAW264.7 [11]) was 0.14 nM.
With `CCN(CCc1c(C)[nH]c2ccccc12)S(=O)(=O)c1ccc(/C=C/C(=O)NO)cc1` the IC50 (RAW264.7 [1]) was 1200 nM, the IC50 (Histone deacetylase) was 29.6 nM and the IC50 (RAW264.7 [6]) was > 10000 nM. The IC50 (RAW264.7 [8]) was 2900 nM, the Retention_time [10] was 27.17 min and the IC50 (RAW264.7 [11]) was 5.9 nM.
